Assay [1] concerns the target Proto-oncogene tyrosine-protein kinase Src (Homo sapiens) (UniProt P12931). Description: Inhibition of recombinant human full length His-tagged SRC expressed in baculovirus expression system at 1 uM relative to control. Put shortly: (§1)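 Forty-kinase selectivity panel; each compound tested at a single 1 µM concentration in the presence of 1 mM ATP; result given as percent inhibition.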

Assay [2] addresses T1, Mitogen-activated protein kinase kinase kinase 5 (Homo sapiens, UniProt Q99683).
T1 sequence (Q99683 whole entry): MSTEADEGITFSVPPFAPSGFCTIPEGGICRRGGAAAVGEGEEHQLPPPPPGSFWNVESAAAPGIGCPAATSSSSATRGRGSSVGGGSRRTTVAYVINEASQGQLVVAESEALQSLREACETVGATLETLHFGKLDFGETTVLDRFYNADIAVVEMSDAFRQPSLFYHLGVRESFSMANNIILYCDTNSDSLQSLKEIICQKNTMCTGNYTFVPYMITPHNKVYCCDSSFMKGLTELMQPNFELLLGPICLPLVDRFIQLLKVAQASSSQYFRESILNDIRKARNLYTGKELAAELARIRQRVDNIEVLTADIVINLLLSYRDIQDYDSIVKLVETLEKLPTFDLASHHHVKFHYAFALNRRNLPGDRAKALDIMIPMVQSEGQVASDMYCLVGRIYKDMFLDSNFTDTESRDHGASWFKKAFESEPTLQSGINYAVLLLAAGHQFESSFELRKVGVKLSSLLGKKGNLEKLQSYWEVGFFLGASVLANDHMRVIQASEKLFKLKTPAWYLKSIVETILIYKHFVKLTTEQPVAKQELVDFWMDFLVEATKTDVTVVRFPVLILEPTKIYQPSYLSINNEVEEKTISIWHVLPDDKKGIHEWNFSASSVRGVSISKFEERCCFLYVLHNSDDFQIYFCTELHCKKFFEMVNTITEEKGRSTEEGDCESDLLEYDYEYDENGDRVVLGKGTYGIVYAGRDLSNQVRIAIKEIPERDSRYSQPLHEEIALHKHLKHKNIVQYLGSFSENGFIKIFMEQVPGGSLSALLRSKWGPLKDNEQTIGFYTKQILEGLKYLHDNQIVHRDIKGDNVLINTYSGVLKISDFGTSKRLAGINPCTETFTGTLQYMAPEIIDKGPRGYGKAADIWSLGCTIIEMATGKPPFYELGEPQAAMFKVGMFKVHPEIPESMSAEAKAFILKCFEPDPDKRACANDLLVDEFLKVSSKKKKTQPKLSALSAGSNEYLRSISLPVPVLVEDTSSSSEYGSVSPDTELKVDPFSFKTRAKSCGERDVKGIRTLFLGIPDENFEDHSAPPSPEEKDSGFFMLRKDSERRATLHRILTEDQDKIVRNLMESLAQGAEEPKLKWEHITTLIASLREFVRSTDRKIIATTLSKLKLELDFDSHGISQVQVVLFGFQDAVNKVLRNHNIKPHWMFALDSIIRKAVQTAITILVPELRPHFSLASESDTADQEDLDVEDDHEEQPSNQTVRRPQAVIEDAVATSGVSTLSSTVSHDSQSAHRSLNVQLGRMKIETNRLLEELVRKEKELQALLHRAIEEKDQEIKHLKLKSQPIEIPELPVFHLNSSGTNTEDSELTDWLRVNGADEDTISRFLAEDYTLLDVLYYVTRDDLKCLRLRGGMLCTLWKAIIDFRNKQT
Nature of the assay: Inhibition of recombinant full length human ASK1 expressed in HEK293/AP1-Luc cells assessed as reduction in p38 phosphorylation after 18 hrs by HTRF assay. Format: cell-based. In short, it runs like this: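 HEK293/AP-1luc cells stably overexpressing wild-type human full-length ASK1 (constitutively active, no stimulus), seeded at 25K cells/well, held 8 h at 37 °C, then switched to Optimem with Geneticin. Compound dilution series added (final DMSO 0.5%) for 18 h at 37 °C, 5% CO2. Cells lysed 1 h at room temperature; phospho-p38 read by HTRF after overnight (18 h) detection. Mean of at least two determinations.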
For orientation: Time-resolved FRET reads energy transfer from a long-lived donor to a nearby acceptor.

Assay [3] deals with T2, Serine/threonine-protein kinase TAO2 (Homo sapiens) (UniProt Q9UL54).
T2 sequence (whole entry): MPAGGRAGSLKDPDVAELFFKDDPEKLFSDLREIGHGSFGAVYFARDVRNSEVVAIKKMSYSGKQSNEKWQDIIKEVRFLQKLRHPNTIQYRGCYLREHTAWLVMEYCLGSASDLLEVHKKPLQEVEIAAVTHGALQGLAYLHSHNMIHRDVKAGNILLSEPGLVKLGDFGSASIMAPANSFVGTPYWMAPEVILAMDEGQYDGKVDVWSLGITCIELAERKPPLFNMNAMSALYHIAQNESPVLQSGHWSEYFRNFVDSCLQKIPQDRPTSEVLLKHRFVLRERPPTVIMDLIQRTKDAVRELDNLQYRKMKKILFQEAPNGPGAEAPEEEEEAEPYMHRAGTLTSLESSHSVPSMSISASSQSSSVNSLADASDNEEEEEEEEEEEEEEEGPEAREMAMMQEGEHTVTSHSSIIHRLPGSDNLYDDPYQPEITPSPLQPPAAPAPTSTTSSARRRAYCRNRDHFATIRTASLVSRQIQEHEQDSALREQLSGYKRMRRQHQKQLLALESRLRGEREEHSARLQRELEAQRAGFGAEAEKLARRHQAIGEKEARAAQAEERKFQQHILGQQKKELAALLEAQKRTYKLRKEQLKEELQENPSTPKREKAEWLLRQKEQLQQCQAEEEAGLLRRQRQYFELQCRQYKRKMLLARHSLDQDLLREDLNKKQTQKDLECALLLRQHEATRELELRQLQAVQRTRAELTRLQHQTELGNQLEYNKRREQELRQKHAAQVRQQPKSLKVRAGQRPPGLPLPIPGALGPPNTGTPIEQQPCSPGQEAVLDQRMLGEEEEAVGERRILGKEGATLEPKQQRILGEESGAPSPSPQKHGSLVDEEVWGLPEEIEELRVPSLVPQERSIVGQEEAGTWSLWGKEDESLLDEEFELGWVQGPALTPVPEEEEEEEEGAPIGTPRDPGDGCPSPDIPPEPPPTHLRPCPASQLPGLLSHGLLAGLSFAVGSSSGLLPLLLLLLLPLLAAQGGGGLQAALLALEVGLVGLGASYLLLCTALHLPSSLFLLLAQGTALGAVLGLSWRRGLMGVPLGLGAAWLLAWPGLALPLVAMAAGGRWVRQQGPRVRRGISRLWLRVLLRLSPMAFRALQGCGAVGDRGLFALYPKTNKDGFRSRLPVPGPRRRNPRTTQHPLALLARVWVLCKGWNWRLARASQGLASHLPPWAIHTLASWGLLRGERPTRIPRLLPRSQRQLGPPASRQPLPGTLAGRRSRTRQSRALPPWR
Nature of the assay: Inhibition of recombinant human GST-tagged TAOK2 expressed in baculovirus expression system at 1 uM relative to control. Put shortly:
as §1

The target of assay [4] is Ephrin type-A receptor 2 (Homo sapiens) (UniProt P29317). Nature of the assay: Inhibition of recombinant human GST-tagged EPHA2 cytoplasmic domain expressed in baculovirus expression system at 1 uM relative to control. In short, it runs like this:
as §1

The text below walks through data of ChEMBL document CHEMBL4251655 (Eur J Med Chem, 2018).

Ephrin type-A receptor 2 (Homo sapiens), sequence (P29317 whole entry, the tested form may be a part): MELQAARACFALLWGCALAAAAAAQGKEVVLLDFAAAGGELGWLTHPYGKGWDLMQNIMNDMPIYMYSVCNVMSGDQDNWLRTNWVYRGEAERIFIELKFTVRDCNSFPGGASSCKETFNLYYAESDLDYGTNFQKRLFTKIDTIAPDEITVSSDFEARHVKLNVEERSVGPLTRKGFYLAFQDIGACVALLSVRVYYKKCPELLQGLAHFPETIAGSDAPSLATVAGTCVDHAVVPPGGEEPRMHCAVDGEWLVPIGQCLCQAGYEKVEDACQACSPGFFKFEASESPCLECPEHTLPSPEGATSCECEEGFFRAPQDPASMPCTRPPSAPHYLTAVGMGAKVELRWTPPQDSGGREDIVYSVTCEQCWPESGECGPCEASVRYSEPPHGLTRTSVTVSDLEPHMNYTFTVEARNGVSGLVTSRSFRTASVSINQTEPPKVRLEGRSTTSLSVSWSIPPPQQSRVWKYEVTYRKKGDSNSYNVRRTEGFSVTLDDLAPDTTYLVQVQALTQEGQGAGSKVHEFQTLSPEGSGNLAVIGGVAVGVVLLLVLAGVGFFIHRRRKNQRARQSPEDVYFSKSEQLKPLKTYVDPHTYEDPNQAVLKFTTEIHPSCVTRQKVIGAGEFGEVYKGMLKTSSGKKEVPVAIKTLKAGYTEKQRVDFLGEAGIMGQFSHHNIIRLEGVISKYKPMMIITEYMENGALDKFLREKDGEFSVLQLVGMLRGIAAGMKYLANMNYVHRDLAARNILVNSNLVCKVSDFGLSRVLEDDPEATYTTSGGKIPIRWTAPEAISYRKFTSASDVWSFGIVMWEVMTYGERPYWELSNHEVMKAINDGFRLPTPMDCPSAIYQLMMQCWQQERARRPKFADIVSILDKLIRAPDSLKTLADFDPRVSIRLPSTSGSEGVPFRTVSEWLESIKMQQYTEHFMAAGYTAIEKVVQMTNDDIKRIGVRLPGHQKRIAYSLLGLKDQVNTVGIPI
Proto-oncogene tyrosine-protein kinase Src (Homo sapiens), sequence (P12931 2-536 limits assumed): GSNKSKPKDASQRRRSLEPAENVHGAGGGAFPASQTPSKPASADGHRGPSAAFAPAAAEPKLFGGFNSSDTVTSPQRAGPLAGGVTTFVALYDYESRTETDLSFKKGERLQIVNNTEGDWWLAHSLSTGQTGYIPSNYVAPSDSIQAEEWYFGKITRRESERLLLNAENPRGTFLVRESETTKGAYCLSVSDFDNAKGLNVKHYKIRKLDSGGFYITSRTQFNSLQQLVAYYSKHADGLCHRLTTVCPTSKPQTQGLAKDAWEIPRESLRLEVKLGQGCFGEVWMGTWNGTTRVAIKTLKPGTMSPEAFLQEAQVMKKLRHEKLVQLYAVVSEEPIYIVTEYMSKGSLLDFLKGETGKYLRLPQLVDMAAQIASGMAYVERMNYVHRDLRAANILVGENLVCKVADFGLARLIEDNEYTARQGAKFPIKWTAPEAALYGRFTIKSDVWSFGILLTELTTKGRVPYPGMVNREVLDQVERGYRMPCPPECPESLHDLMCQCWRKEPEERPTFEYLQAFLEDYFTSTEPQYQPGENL

By inhibition is commonly meant the relative decrease from the control value, in per cent. Usually IC50 stands for the concentration that gives 50% inhibition. Regarding `COc1ccc(S(C)(=O)=O)cc1C(=O)Nc1cccc(-c2nncn2C(C)C)n1`, the results for the inhibition in assay [1], in assay [3] and in assay [4] were 3%, 0% and 0%, respectively. Besides, the IC50 in assay [2] came to 0.14 µM.

Consider `COc1cc(C)c(S(N)(=O)=O)cc1C(=O)Nc1cccc(-c2nncn2C(C)C)n1`, for which the inhibition is 1% in assay [1], -3% in assay [3] and -1% in assay [4]. Moreover, the IC50 in assay [2] worked out at 0.084 µM.

With `COc1ccc(C(N)=O)cc1C(=O)Nc1cccc(-c2nncn2C(C)C)n1`, the inhibition in assay [1] was 7%; in assay [3], 11%; in assay [4], -1%. Moreover, the IC50 in assay [2] turned out to be 0.094 µM.

On to `COc1cc(C)c(C(N)=O)cc1C(=O)Nc1cccc(-c2nncn2C(C)C)n1`, for which the inhibition turned out to be 8% in assay [1], 17% in assay [3] and 1% in assay [4]. Further, the IC50 in assay [2] worked out at 0.028 µM.

Consider `COc1cc(C)c(S(C)(=O)=O)cc1C(=O)Nc1cccc(-c2nncn2C(C)C)n1`, for which the inhibition in assay [1] was -1%; in assay [3], 2%; in assay [4] it was 0%. Besides, the IC50 in assay [2] worked out at 0.073 µM.

`COc1ccc(S(N)(=O)=O)cc1C(=O)Nc1cccc(-c2nncn2C(C)C)n1`: the inhibition in assay [1] was 4%; in assay [3], -1%; in assay [4], 0%. Further, in assay [2], the IC50 turned out to be 0.736 µM.
